Bioassay records as filed in PubChem.
C2C12 statin: protects C2C12 myotubes from simvastatin toxicity; ATP luminescence, 48 h; scaled: DMSO 0, geranylgeraniol control 100; 330,000 tested, 0.78% active; rescue of ATP level, % at 7.49 µM;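 active = mean ATP rescue above about 67%, or every replicate alone reaching that limit, limit read from the data, passing the limit was not always enough; inconclusive = no clear call, values can overlap the other calls; inactive = mean under the limit and some replicate under it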;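 note: myotubes were challenged with 10 µM simvastatin during compound exposure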
S100A4 inh HTS: S100A4-myosin IIA interaction inhibition | P26447 | S100A4/TAMRA-MyoIIA peptide fluorescence polarization | inhibition, % at 10.7 µM | 360,000 tested, 0.14% active;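 active = mean inhibition of at least 70% across replicates, with every replicate also reaching that level; inconclusive = mean inhibition reaches 70% but some replicates fall short; inactive = mean inhibition below 70%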
Target sequence (P26447 whole entry, looked up): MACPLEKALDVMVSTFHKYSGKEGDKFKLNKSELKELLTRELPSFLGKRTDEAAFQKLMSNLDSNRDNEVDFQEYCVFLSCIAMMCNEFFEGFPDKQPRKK
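Material: human S100A4 monomer with TAMRA-labelled myosin IIA peptide; buffer or medium: HEPES pH 7.2 with CaCl2, KCl, NaCl, DTT, Triton; compound dosing: one concentration per compound; schedule: 5 min incubation before reading; benchmarks: neutral control DMSO, positive control TFP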
DENV2 CPE: protects cells from dengue virus 2 cytopathic effect | DENV2-infected cells, cytopathic effect rescue, plate reader | CPE inhibition, % at 9.99 µM | AID 651640 | 350,000 tested, 1.7% active; in the data active = CPE inhibition above about 20%, passing the limit was not always enough; inconclusive = no clear call, values can overlap the other calls; tested in BHK-21 cells;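 note: 0% = median of neutral control wells and 100% = median of positive control wells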
SIRT5 block: sirtuin-5 (human) deacylase inhibition; 330,000 tested, 1.1% active; AID 652115; Q9NXA8; inhibition, % at 15 µM; Purified SirT5, succinyl-peptide AMC, trypsin-coupled fluorescence; in the data active = inhibition above about 15%; inconclusive = no clear call, values can overlap the other calls
Target sequence (Q9NXA8 whole entry, looked up): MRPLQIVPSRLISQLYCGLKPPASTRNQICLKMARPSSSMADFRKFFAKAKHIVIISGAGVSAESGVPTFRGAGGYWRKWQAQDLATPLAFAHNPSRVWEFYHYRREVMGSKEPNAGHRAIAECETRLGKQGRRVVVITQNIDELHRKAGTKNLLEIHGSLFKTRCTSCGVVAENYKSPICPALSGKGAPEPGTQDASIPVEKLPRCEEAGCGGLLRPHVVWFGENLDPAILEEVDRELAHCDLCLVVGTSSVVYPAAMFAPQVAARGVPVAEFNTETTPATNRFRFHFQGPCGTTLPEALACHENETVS
PGC1a acetyl inh: modulators of PGC1a acetylation. inhibition, % at 15.6 µM. 350,000 tested, 0.17% active. AID 651687. U2OS PGC1a acetylation, AlphaScreen anti-acetyl-lysine; with virally co-expressed GCN5 acetyltransferase;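 active = every replicate shows inhibition of at least 40%; inconclusive = mean inhibition at least 40% but some replicate below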;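 note: 0% = neutral control wells and 100% = positive control wells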
* = called active by the depositor; ? = inconclusive; / = no result given. The list is not random: actives were taken first. Their share in the collection is about 2.9%.

SMILES | C2C12 statin | S100A4 inh HTS | DENV2 CPE | SIRT5 block | PGC1a acetyl inh
C[C@H]1CN([C@@H](C)CO)C(=O)Cc2cc(NC(=O)Nc3cccc4ccccc34)ccc2O[C@H]1CN(C)C(=O)Nc1ccc(F)cc1 | 21.0 | -9.5 | -6.7 | 5.5 | 0.3
CCOC(=O)C1C(c2cccs2)NC(=O)NC1(O)C(F)(F)F (centres undefined) | -1.2 | -10.2 | 10.6 | 16.6* | /
CN(C)CCNC(=O)c1cccc(S(=O)(=O)Nc2ccccc2F)c1 | / | 1.3 | 5.6 | 30.2* | /
O=C(Cc1ccccn1)N[C@H]1CC[C@H](CCn2cc(-c3ccccc3)nn2)O[C@H]1CO | 1.6 | -2.6 | 1.3 | -1.2 | -2.2
C[C@@H]1CN([C@H](C)CO)C(=O)c2cc(NC(=O)Nc3cccc4ccccc34)ccc2O[C@@H](C)CCCCO[C@@H]1CN(C)C(=O)C1CCCCC1 | / | -6.4 | 19.0 | 0.6 | 8.0
CC(C)NC(=O)N(C)C[C@@H]1OCCCC[C@H](C)Oc2ccc(NS(=O)(=O)c3cccs3)cc2C(=O)N([C@@H](C)CO)C[C@@H]1C | / | -3.8 | -8.9 | -6.2 | -0.7
COc1ccc(/C=C/c2nnc(NC(=O)C(C)(C)C)s2)cc1 | / | -3.5 | 70.1* | -1.1 | /
O=C(O)CCNc1ccc(NCCC(=O)O)c2c1C(=O)c1ccccc1C2=O | / | 9.9 | -2.8 | 17.1* | /
COc1cccc(-c2ccc([C@H]3[C@H]4CN(C(=O)c5ccc(F)cc5)CCCCN4[C@H]3CO)cc2)c1 | 50.0 | 7.4 | 10.7 | 3.4 | -2.3
COCCOC(=O)N1C(=O)[C@@]2(c3cc(C#Cc4ccc(OC)cc4)ccc31)[C@H](c1ccccc1OCCO)N1[C@H](c3ccccc3)[C@H](c3ccccc3)OC(=O)[C@H]1[C@@H]2C(=O)NC[C@H](O)c1ccccc1 | / | -2.0 | 4.3 | -6.4 | /
CCCCN(C)CCNC(=O)c1ccc(Cn2c(=S)[nH]c3ccc(Br)cc3c2=O)cc1 | / | -8.1 | -2.5 | 49.3* | /
COc1ccccc1NC(=O)N1CC[C@@H]2[C@H]1c1cc(-c3ccc(F)cc3)ccc1N(C)[C@H]2CO | 30.3 | 1.9 | 2.0 | 2.5 | 8.9
CCCC(=O)NC(=S)Nc1cccc(C(C)=O)c1 | 114.1* | / | / | / | -7.4
C[C@H](CO)N1C[C@H](C)[C@@H](CN(C)C(=O)CN(C)C)Oc2cc(-c3ccc(C#N)cc3)ccc2S1(=O)=O | 7.8 | -2.5 | -3.2 | -1.8 | -2.8
Cc1ccc(Cn2cc(CN3CC(N4CCSCC4)CS3(=O)=O)nn2)cc1 (centres undefined) | / | 1.2 | 30.8* | 0.3 | /
Cc1ccc(CN2C(=O)CCC2(C)c2nnnn2-c2c(C)cccc2C)cc1 (centres undefined) | / | -8.7 | -4.2 | 16.1* | /
COc1ccc(S(=O)(=O)N2CCCN(CC(=O)Nc3ccccc3F)CC2)cc1 | 1.6 | -0.6 | -0.6 | -3.1 | 11.1
O=C(C[C@@H]1C=C[C@@H](NC(=O)Cc2ccccn2)[C@H](CO)O1)NCCc1ccncc1 | -7.6 | 8.5 | 1.8 | 3.6 | 2.3
CCCC[C@@]1(C2CCCC2)Cc2cc(OCC(=O)O)c(Cl)c(Cl)c2C1=O | -1.8 | -0.4 | -4.7 | 4.0 | 95.0*
O=C1OCCN1N1CCOC1=O | 112.7* | -3.0 | 6.0 | -3.6 | -4.8
O=C(NCc1ccccc1)[C@@H]1[C@@H](CO)[C@@H]2Cn3c(cccc3=O)[C@H]1N2C(=O)c1cnccn1 | / | 1.5 | -3.5 | 8.1 | 2.5
C[C@@H]1CN([C@@H](C)CO)C(=O)c2cc(NS(=O)(=O)c3ccc(Cl)cc3)ccc2O[C@H]1CN(C)CC1CC1 | -24.8 | 27.3 | 28.7* | 2.2 | 7.0
CCCN(Cc1nnc(-c2ccccc2Cl)o1)C(=O)c1cc(S(=O)(=O)N2CCOCC2)ccc1F | -4.1 | 4.1 | 12.2 | 15.3* | 6.2
C[C@H]1CN([C@@H](C)CO)C(=O)c2cc(C3=CCCC3)cnc2O[C@H]1CN(C)C(=O)NC1CCCC1 | 12.6 | 7.3 | 1.1 | 4.4 | -14.2
O=S(=O)(c1ccccc1)N1CC[C@H]2[C@H](CO)Nc3ccc(-c4ccccc4F)cc3[C@H]21 | -4.8 | / | / | / | -6.9
CCCNC(=O)N[C@@H]1CC[C@@H](CCn2cc(C3CCCC3)nn2)O[C@H]1CO | 5.2 | -6.1 | 33.2* | 2.0 | 3.1
C[C@@H]1CN([C@@H](C)CO)C(=O)c2cc(C3=CCCCC3)cnc2O[C@@H]1CN(C)C(=O)CN1CCOCC1 | 5.8 | -26.6 | 4.3 | -0.2 | 5.9
O=C(CSc1nnc2c(n1)[nH]c1ccc(F)cc12)OCc1ccccc1 | 85.2* | / | / | / | 11.5
COc1ccccc1NC(=O)N[C@@H]1C=C[C@H](CC(=O)N2CCC(Cc3ccccc3)CC2)O[C@@H]1CO | 14.0 | -1.9 | -1.8 | 1.5 | -4.9
O=C(NCC[C@H]1CC[C@@H](NS(=O)(=O)c2cccc(F)c2)[C@H](CO)O1)C1CCOCC1 | -8.8 | -2.6 | 5.8 | -2.2 | 11.4
